Published values gathered from unrelated publications.
Protocols differ between the studies behind these lines.

O=C(O)COc1cccc(-c2nc(Nc3ccc4[nH]ncc4c3)c3ccccc3n2)c1 — IC50 (Solute carrier family 22 member 6 (SLC22A6, Homo sapiens, UniProt Q4U2R8); transporter uptake, inhibitor, radiometric): > 500 µM
COc1ccc(N2CCN(CC(=O)Nc3ccc(C(=O)C=Cc4ccc(Br)cc4)cc3)CC2)cc1 — viability (MCF-10A; cell growth or viability, MTT; 50 µM, 96 h): 90%
CNS(=O)(=O)c1ccc(Nc2ncc(C(F)(F)F)c([C@H]3CC[C@@](C)(O)CC3)n2)c(C)c1 — Papp A→B (MDCK; Caco-2; 1 µM, 2 h, pH 7.4): 7.6 ×10⁻⁶ cm/s
C[C@H]1Oc2cc(cnc2N)-c2c(nn(C)c2C#N)CN(C)C(=O)c2ccc(F)cc21 — concentration (male Sprague-Dawley rat, brain; oral, 10 mg/kg, 24 h, single dose): 16.4 ng/g
Cc1cc(S(=O)(=O)N[C@H]2CC[C@H](CN3CCN(c4cccc(NC5CCC(=O)NC5=O)c4)CC3)CC2)ccc1Nc1ncc(C(F)(F)F)c(N2CCC[C@](C)(O)C2)n1 (stereo partly drawn) — Papp A→B (MDCK; Caco-2; 1 µM, 2 h, pH 7.4): 2.9 ×10⁻⁶ cm/s
CCCN(CCC)CCOc1ccc2c(=O)c3c([nH]c2c1)CCCC3 — half-life (metabolic stability; mouse, liver microsomes; 1 µM, pH 7.4): 26.9 min
Cc1ccc(C=CC(=O)c2ccc(NC(=O)CN3CCN(c4ccc(Cl)cc4)CC3)cc2)cc1 — viability (MCF-10A; cell growth or viability, MTT; 50 µM, 96 h): 89%
Cc1cc(S(=O)(=O)NC2CC(N3CCN(CC4CCN(c5cccc6c5n(C)c(=O)n6C5CCC(=O)NC5=O)CC4)CC3)C2)ccc1Nc1ncc(C(F)(F)F)c(N2CCC[C@](C)(O)C2)n1 (stereo partly drawn) — Papp A→B (MDCK; Caco-2; 1 µM, 2 h, pH 7.4): 1.2 ×10⁻⁶ cm/s
CCCN(CCC)CCNc1ccc2c(=O)c3c([nH]c2c1)CCCC3 — half-life (metabolic stability; mouse, liver microsomes; 1 µM, pH 7.4): 16.9 min
Cc1ccc(-c2nn(-c3ccccc3)cc2C=Nc2c(N)nc(S)nc2O)cc1 — CC50 (MCF-10A; cell growth or viability; 48 h): > 20 µM
COc1ccc(N2CCN(CC(=O)Nc3ccc(C(=O)C=Cc4ccc(Cl)cc4Cl)cc3)CC2)cc1 — viability (MCF-10A; cell growth or viability, MTT; 50 µM, 96 h): 86%
O=c1c2ccc(OCc3cccc(OC(F)(F)F)c3)cc2[nH]c2cc(Cl)cc(F)c12 — half-life (metabolic stability; mouse, liver microsomes; 1 µM, pH 7.4): > 60 min
CC(=O)N1N=C(c2ccc(NC(=O)CN3CCN(c4ccc(Cl)cc4)CC3)cc2)CC1c1ccco1 (stereo not drawn) — viability (MCF-10A; cell growth or viability, MTT; 50 µM, 96 h): 84%
Cc1cc(S(=O)(=O)N[C@]2(C)C[C@@H](N3CCN(CC4CCN(c5ccc6c(c5F)n(C)c(=O)n6C5CCC(=O)NC5=O)CC4)CC3)C2)ccc1Nc1ncc(C(F)(F)F)c(N2CCC[C@](C)(O)C2)n1 (stereo partly drawn) — Papp A→B (MDCK; Caco-2; 1 µM, 2 h, pH 7.4): 1.5 ×10⁻⁶ cm/s
O=c1c2ccc(OCc3ccc(C(F)(F)F)cc3)cc2[nH]c2cc(Cl)cc(F)c12 — half-life (metabolic stability; mouse, liver microsomes; 1 µM, pH 7.4): > 60 min
COc1ccc(N2CCN(CC(=O)Nc3ccc(C4=NN(C(C)=O)C(c5ccc(Cl)cc5Cl)C4)cc3)CC2)cc1 (stereo not drawn) — viability (MCF-10A; cell growth or viability, MTT; 50 µM, 96 h): 89%
Cc1cc(S(=O)(=O)NC2CC(N3CC[C@@H](OC4CN(c5cccc6c5n(C)c(=O)n6C5CCC(=O)NC5=O)C4)[C@H](F)C3)C2)ccc1Nc1ncc(C(F)(F)F)c(N2CCC[C@](C)(O)C2)n1 (stereo partly drawn) — Papp A→B (MDCK; Caco-2; 1 µM, 2 h, pH 7.4): 0.9 ×10⁻⁶ cm/s
CC(C)(C)OC(=O)N1CCC(Oc2ccc3c(=O)c4c(F)cc(Cl)cc4[nH]c3c2)CC1 — half-life (metabolic stability; mouse, liver microsomes; 1 µM, pH 7.4): > 60 min
Nc1nc(S)nc(O)c1N=Cc1cn(-c2ccccc2)nc1-c1ccc(Cl)cc1 — CC50 (MCF-10A; cell growth or viability; 48 h): > 40 µM
O=C(CN1CCN(c2ccc(Cl)cc2)CC1)Nc1ccc(C(=O)C=Cc2ccccc2)cc1 — viability (MCF-10A; cell growth or viability, MTT; 50 µM, 96 h): 85%
O=c1c2c([nH]c3cccc(Oc4ccc(OC(F)(F)F)cc4)c13)CCCC2 — half-life (metabolic stability; mouse, liver microsomes; 1 µM, pH 7.4): 11.9 min
Cc1cc(S(=O)(=O)N[C@H]2CC[C@H](CN3CCN(c4ccc(C5CCC(=O)NC5=O)c(Cl)c4)CC3)CC2)ccc1Nc1ncc(C(F)(F)F)c(N2CCC[C@](C)(O)C2)n1 (stereo partly drawn) — Papp A→B (MDCK; Caco-2; 1 µM, 2 h, pH 7.4): 1.3 ×10⁻⁶ cm/s
O=c1c2ccc(OCc3cccc(C(F)(F)F)c3)cc2[nH]c2ccc(Cl)c(F)c12 — half-life (metabolic stability; mouse, liver microsomes; 1 µM, pH 7.4): > 60 min
COc1ccc(C2CC(c3ccc(NC(=O)CN4CCN(c5ccc(OC)cc5)CC4)cc3)=NN2C(C)=O)cc1 (stereo not drawn) — viability (MCF-10A; cell growth or viability, MTT; 50 µM, 96 h): 92%
Cc1cc(S(=O)(=O)NC2CC(N3CCN(CC4CCN(c5cccc6c5n(C)c(=O)n6C5CCC(=O)NC5=O)CC4)C4(CC4)C3)C2)ccc1Nc1ncc(C(F)(F)F)c(N2CCC[C@](C)(O)C2)n1 (stereo partly drawn) — Papp A→B (MDCK; Caco-2; 1 µM, 2 h, pH 7.4): 0.7 ×10⁻⁶ cm/s
CC(=O)N1N=C(c2ccc(NC(=O)CN3CCN(c4ccc(Cl)cc4)CC3)cc2)CC1c1ccc(C)cc1 (stereo not drawn) — viability (MCF-10A; cell growth or viability, MTT; 50 µM, 96 h): 89%
O=c1c2ccc(Oc3ccc(OC(F)(F)F)cc3)cc2[nH]c2cc(Cl)c(F)cc12 — half-life (metabolic stability; mouse, liver microsomes; 1 µM, pH 7.4): > 60 min
